This is an account of results in ChEMBL document CHEMBL4130566, “χ-Space Screening of Dermorphin-Based Tetrapeptides through Use of Constrained Arylazepinone and Quinolinone Scaffolds” (ACS Med Chem Lett, 2017).

Test [1] deals with Mu-type opioid receptor (Mus musculus, UniProt P42866). Nature of the test: Displacement of [125I]-DAMGO from mouse FLAG-tagged Mu-type opioid receptor expressed in HEK293 cell membranes after 60 mins by gamma counting analysis. In a few lines:
(§1)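 Competitive radioligand displacement binding in HEK293 cells expressing MOP or DOP. The MOP-selective tracer is [125I]-DAMGO and the DOP-selective tracer is [125I]-Deltorphin II. Values are reported as IC50.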

For test [2], the target named is T1, Delta-type opioid receptor (Mus musculus, UniProt P32300). Nature of the test: Displacement of [125I]-Deltorphin II from mouse FLAG-tagged delta-type opioid receptor expressed in HEK293 cell membranes after 60 mins by gamma counting analysis. In outline:
as §1
In general terms: Loss of bound radioactivity is the signal in a displacement assay; it reports binding, not function.

Test [3] concerns the target T2, Mu-type opioid receptor (Cavia porcellus, UniProt P97266). Nature of the test: (§2) Agonist activity at mu-opioid receptor in guinea pig ileum assessed as inhibition of electrically induced contractions. The format is functional. In a few lines:
(§3)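 Guinea pig ileum (GPI) serves as the MOP-representative tissue and mouse vas deferens (MVD) as the DOP-representative tissue. Values are reported as IC50.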

Test [4] deals with T1, Delta-type opioid receptor. Nature of the test: Agonist activity at delta-type opioid receptor in mouse vas deferens assessed as inhibition of electrically stimulated contractions. The format is functional. In outline:
as §3

For another test, the species on record is Mus musculus. Nature of the test: Selectivity ratio of IC50 for mouse FLAG-tagged delta-type opioid receptor expressed in HEK293 cell membranes to IC50 for mouse FLAG-tagged Mu-type opioid receptor expressed in HEK293 cell membranes. Type of test: cell-based.
For test [5], the target named is T3, Mu-type opioid receptor (Rattus norvegicus, UniProt P33535). Nature of the test: Displacement of [3H]naloxone from Mu-type opioid receptor in Sprague-Dawley rat brain membranes. Type of test: cell membranes, Membrane.
In test [6] the target is T4, Delta-type opioid receptor (Rattus norvegicus, UniProt P33533). Nature of the test: Displacement of [3H][Ile5,6]-deltorphin II from delta-type opioid receptor in Sprague-Dawley rat brain membranes. Type of test: cell membranes, Membrane.
The target of test [7] is T3, Mu-type opioid receptor. Nature of the test: Displacement of [3H]-CTOP from Mu-type opioid receptor in Sprague-Dawley rat brain homogenate after 180 mins by scintillation counting.
Test [8] has as its target T4, Delta-type opioid receptor. Nature of the test: Displacement of [H][p-ClPhe4]-DPDPE from delta-type opioid receptor in Sprague-Dawley rat brain homogenates after 180 mins by scintillation counting.
In test [9] the target is T2, Mu-type opioid receptor. Nature of the test: Agonist activity at mu-opioid receptor in Hartley guinea pig ileum assessed as inhibition of electrically induced contractions after 3 mins post dose. Type of test: functional. In outline:
as §3

The target of test [10] is T1, Delta-type opioid receptor. Nature of the test: Agonist activity at delta-type opioid receptor in ICR mouse vas deferens assessed as […] of electrically stimulated contractions after 3 mins post dose. Type of test: functional.
In test [11] the target is Mu-type opioid receptor (Cavia porcellus) (UniProt P97266). Nature of the test: Antagonist activity at mu-opioid receptor in guinea pig ileum assessed as inhibition of TAPP-induced reduction in electrically stimulated contractions. The format is functional.
In test [12] the target is Delta-type opioid receptor (Mus musculus) (UniProt P32300). Nature of the test: Antagonist activity at delta-type opioid receptor in mouse vas deferens assessed as inhibition of DPDPE-induced electrically stimulated contractions. The format is functional.
The target in test [13] is Mu-type opioid receptor (Cavia porcellus) (UniProt P97266). The test is described as §2. Type of test: functional. In outline: as §3
Test [14] deals with Mu-type opioid receptor (Homo sapiens, UniProt P35372). Nature of the test: Binding affinity to Mu-type opioid receptor (unknown origin).
The target in test [15] is Delta-type opioid receptor (Homo sapiens, UniProt P41143). Nature of the test: Binding affinity to delta-type opioid receptor (unknown origin).

pIC50, pKi: −log10 of the molar value. Square brackets hold non-standard residues; d marks the D form. Peptide text beside a SMILES is read from it.

T1 sequence (P32300 whole entry): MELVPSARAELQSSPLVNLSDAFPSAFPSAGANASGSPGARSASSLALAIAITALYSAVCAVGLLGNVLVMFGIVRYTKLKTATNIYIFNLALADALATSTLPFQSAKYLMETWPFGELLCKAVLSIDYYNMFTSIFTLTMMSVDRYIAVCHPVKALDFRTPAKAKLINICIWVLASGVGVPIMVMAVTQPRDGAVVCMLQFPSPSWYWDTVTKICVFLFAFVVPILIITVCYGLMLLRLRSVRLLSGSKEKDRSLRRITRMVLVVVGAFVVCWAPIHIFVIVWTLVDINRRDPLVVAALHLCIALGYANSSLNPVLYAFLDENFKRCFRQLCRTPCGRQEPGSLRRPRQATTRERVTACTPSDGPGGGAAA
T2 sequence (P97266 whole entry): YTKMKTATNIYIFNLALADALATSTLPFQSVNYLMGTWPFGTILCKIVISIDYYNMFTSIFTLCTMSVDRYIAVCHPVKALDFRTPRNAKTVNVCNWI
Mu-type opioid receptor (Cavia porcellus), sequence (P97266 whole entry): as above
Mu-type opioid receptor (Mus musculus, UniProt P42866), sequence (P42866 whole entry): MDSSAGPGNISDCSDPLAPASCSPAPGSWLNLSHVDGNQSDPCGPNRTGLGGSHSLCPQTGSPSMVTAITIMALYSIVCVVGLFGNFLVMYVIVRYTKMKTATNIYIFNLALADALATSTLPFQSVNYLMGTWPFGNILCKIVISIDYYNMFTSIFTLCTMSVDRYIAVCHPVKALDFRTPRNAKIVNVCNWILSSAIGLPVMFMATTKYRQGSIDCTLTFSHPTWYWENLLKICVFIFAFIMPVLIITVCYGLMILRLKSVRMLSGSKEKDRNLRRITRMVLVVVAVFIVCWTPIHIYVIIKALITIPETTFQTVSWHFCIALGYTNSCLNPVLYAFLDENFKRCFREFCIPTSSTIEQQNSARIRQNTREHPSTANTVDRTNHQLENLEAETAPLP
Delta-type opioid receptor (Mus musculus), sequence (P32300 whole entry): as the sequence (P32300 whole entry) above
T4 sequence (P33533 whole entry): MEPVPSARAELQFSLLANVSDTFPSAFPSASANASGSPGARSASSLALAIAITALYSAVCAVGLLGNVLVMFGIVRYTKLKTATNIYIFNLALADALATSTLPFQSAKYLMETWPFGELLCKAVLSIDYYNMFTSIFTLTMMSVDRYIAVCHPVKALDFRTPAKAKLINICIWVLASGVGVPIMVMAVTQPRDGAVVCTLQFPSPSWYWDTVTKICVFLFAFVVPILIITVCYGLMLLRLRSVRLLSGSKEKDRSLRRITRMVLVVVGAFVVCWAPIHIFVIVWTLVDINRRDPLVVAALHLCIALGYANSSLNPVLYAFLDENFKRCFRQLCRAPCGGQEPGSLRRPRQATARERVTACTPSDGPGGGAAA
T3 sequence (P33535 whole entry): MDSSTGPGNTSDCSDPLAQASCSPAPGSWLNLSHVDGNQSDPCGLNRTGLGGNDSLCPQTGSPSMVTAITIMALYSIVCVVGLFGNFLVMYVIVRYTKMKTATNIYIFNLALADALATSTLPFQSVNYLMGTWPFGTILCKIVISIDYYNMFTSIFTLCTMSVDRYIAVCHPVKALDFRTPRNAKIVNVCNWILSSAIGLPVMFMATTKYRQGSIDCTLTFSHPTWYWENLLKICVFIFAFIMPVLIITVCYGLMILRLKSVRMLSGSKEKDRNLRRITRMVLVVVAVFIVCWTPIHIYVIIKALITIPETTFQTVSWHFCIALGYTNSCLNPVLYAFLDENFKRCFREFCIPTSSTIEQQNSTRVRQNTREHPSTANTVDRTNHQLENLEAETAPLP
Delta-type opioid receptor (Homo sapiens, UniProt P41143), sequence (P41143 whole entry): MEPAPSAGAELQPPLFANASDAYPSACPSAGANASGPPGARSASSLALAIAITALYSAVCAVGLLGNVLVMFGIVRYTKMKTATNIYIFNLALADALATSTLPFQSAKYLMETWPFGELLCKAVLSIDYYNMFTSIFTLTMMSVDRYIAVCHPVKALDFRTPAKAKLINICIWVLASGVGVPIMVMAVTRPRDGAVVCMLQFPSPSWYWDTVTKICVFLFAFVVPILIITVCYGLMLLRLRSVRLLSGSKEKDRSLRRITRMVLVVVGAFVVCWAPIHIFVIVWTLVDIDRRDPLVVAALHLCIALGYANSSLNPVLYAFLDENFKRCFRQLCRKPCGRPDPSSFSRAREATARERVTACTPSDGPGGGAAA
Mu-type opioid receptor (Homo sapiens, UniProt P35372), sequence (P35372 whole entry): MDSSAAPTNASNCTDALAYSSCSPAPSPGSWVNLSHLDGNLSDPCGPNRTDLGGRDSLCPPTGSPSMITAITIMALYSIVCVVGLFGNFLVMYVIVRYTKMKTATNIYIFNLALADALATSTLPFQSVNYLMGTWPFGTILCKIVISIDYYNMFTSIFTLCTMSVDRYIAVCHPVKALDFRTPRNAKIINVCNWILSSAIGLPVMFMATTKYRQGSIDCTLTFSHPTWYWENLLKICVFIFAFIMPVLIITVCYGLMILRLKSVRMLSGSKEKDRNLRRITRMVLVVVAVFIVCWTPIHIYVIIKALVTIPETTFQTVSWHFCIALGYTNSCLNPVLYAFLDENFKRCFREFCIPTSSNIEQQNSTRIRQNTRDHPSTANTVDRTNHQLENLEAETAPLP

On to `Cc1cc(O)cc(C)c1C[C@H](N)C(=O)N[C@H](C)C(=O)N[C@H]1Cc2c(ccc3ccccc23)CN(CC(N)=O)C1=O`, for which the pIC50 is 9.41 on Mu-type opioid receptor [1], 8.68 in test [2], 8.95 on Mu-type opioid receptor [3] and 9.07 in test [4]. Further, in the test listed under Mus musculus, the Ratio IC50 was determined as 5.

For `C[C@@H](NC(=O)[C@@H](N)Cc1ccc(O)cc1)C(=O)N[C@H]1Cc2ccccc2CN(CC(N)=O)C1=O`, the pIC50 on Mu-type opioid receptor [3] was 7.30; in test [4], 7.33; on Mu-type opioid receptor [5], 7.46; in [6], 7.80.

In the case of `Cc1cc(O)cc(C)c1C[C@H](N)C(=O)N[C@H](CCCNC(=N)N)C(=O)N[C@H]1Cc2ccc3ccccc3c2CN(CC(N)=O)C1=O`, the pIC50 is 8.66 at Mu-type opioid receptor [1], 6.82 in test [2], 7.67 at Mu-type opioid receptor [3] and 6.94 in test [4]. Further, the Ratio IC50 in the test filed under Mus musculus worked out at 70.

Regarding `C[C@@H](NC(=O)[C@@H](N)Cc1ccc(O)cc1)C(=O)N[C@@H](Cc1ccccc1)C(=O)NCC(N)=O` (H-Y[dA]FG-NH2), the pIC50 at Mu-type opioid receptor [7] is 7.44; in test [8], 5.90; on Mu-type opioid receptor [9], 7.46; in test [10], 6.58.

On to `Cc1cc(O)cc(C)c1C[C@H](N)C(=O)N[C@H](C)C(=O)N[C@H]1Cc2cc3ccccc3cc2CN(CC(N)=O)C1=O`, for which the results for the Ke in [11] and in [12] were 5.53 nM and 360 nM, respectively.

As to `Cc1cc(O)cc(C)c1C[C@H](N)C(=O)N[C@H](C)C(=O)N[C@H]1Cc2ccc3ccccc3c2CN(CC(N)=O)C1=O`, the pIC50 on Mu-type opioid receptor [1] is 8.75; in [2], 6.78. Further, the Ke came out at 2.88 nM in test [11] and 306 nM in test [12]. For the same molecule, the Ratio IC50 in the test listed under Mus musculus turned out to be 94.

In the case of `Cc1cc(O)cc(C)c1C[C@H](N)C(=O)N[C@H](CCCNC(=N)N)C(=O)N[C@H]1Cc2ccc(Br)cc2CN(CC(N)=O)C1=O`, the pIC50 was 9.12 on Mu-type opioid receptor [1], 7.22 in [2] and 8.07 in test [4]. In addition, in test [13], the 25% effect concentration (IC25) was found to be 22 nM. Also, in the test filed under Mus musculus, the Ratio IC50 was determined as 80.

Consider `Cc1cc(O)cc(C)c1C[C@H](N)C(=O)N[C@H](CCCNC(=N)N)C(=O)N[C@H]1Cc2c(ccc3ccccc23)CN(CC(N)=O)C1=O`, for which the pIC50 is 9.48 at Mu-type opioid receptor [1], 9.00 in [2], 9.60 at Mu-type opioid receptor [3] and 8.85 in test [4]. Besides, the Ratio IC50 in the test filed under Mus musculus was 3.

On to `Cc1cc(O)cc(C)c1C[C@H](N)C(=O)N[C@H](CCCNC(=N)N)C(=O)N[C@H]1Cc2ccccc2N(CC(N)=O)C1=O`, for which the pIC50 is 8.79 on Mu-type opioid receptor [1], 6.20 in test [2] and 7.04 in test [4]. Also, in test [13], the IC35 is 33.7 nM. The Ratio IC50 in the test listed under Mus musculus worked out at 389.

Take `C[C@@H](NC(=O)[C@@H](N)Cc1ccc(O)cc1)C(=O)N[C@@H](Cc1ccccc1)C(=O)NCC(=O)N[C@@H](Cc1ccc(O)cc1)C(=O)N1CCC[C@H]1C(=O)N[C@@H](CO)C(N)=O` [DERMORPHIN]: on Mu-type opioid receptor [3], the pIC50 was 8.97.

`Cc1cc(O)cc(C)c1C[C@H](N)C(=O)N[C@H](CCCN=C(N)N)C(=O)N[C@H]1Cc2ccccc2CN(CC(N)=O)C1=O`: the pKi on Mu-type opioid receptor [14] is 9.82; in [15], 9.22.

As to `Cc1cc(O)cc(C)c1C[C@H](N)C(=O)N(C)[C@H](C)C(=O)N[C@H]1Cc2c(ccc3ccccc23)CN(CC(N)=O)C1=O`, the pIC50 was 9.46 on Mu-type opioid receptor [1], 8.83 in [2], 9.37 at Mu-type opioid receptor [3] and 8.96 in test [4]. For the same molecule, the Ratio IC50 in the test listed under Mus musculus turned out to be 4.

In general, pIC50 refers to −log10 of the IC50, conventionally taken in molar units. The term IC25 denotes the concentration at which the effect reaches the 25% level. Usually pKi stands for the Ki on a negative log10 scale, so that one unit is a factor of ten. Low readings indicate a large Ki, high ones a small Ki.
